Measurements: ChEMBL document CHEMBL1137724, “2-Azetidinone derivatives: design, synthesis and evaluation of cholesterol absorption inhibitors” (2009)

Assays:
[1] = system: Hamster; assay: Hypocholesterolemic effect in high cholesterol-fed hamster assessed as increase in HDL-cholesterol at 50 mg/kg, po for 7 days; assay type: functional, Cricetinae
In short: (§1)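 Blood was collected at sacrifice on the last dosing day for lipid analysis. Plasma total cholesterol and HDL-C were measured by a commercial kit using a modified cholesterol oxidase method.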

[2] = system: Hamster; assay: Hypocholesterolemic effect in high cholesterol-fed hamster assessed as reduction in plasma total cholesterol at 50 mg/kg, po for 7 days; assay type: functional, Cricetinae; set-up: scale not given: the % may be the effect or the level left; in short: as §1

Structure (SMILES) | Activity [1] [%] | Activity [2] [%] | Activity ([1]; 50 mg/kg) [%] | Activity ([2]; 50 mg/kg) [%]
O=C1[C@H](CCC(O)(c2ccccc2)c2ccccc2)[C@@H](c2ccc3c(c2)OCO3)N1c1ccc(Cl)cc1 (relative stereo) | 11.4 | 28.7 | – | –
COc1ccc([C@@H]2[C@@H](CCC(=O)Nc3ccc(Cl)cc3)C(=O)N2c2ccc(C)cc2)cc1 | 13.7 | 31.6 | – | –
Cc1ccccc1N1C(=O)[C@H](CCC(O)(c2ccc(F)cc2)c2ccc(F)cc2)[C@H]1c1ccc2c(c1)OCO2 | 24.8 | 10.4 | – | –
O=C1[C@H](CC[C@H](O)c2ccc(F)cc2)[C@@H](c2ccc(O)cc2)N1c1ccc(F)cc1 [EZETIMIBE] | 37.3 | 48.7 | – | –
COc1ccc([C@@H]2[C@@H](CCC(=O)Nc3ccc(Cl)cc3)C(=O)N2c2ccc(OC)cc2)cc1 (relative stereo) | 20.1 | 16.3 | – | –
COc1ccc([C@@H]2[C@@H](CCC(O)(c3ccccc3)c3ccccc3)C(=O)N2c2ccccc2C)cc1 | 14.5 | 34.8 | – | –
COc1ccc([C@@H]2[C@@H](CCC(O)(c3ccc(F)cc3)c3ccc(F)cc3)C(=O)N2c2ccc(Br)cc2)cc1 (relative stereo) | 32.9 | 11.2 | – | –
COc1ccc([C@@H]2[C@@H](CCC(=O)Nc3ccc(C)cc3)C(=O)N2c2ccccc2)cc1 (relative stereo) | – | – | 13.9 | –
COc1ccc(N2C(=O)[C@H](CCC(O)(c3ccc(F)cc3)c3ccc(F)cc3)[C@H]2c2cc3c(cc2Br)OCO3)cc1 | 31.8 | 19.8 | – | –
COc1ccc([C@@H]2[C@@H](CCC(=O)Nc3ccc(C)cc3)C(=O)N2c2ccc(C)cc2)cc1 (relative stereo) | 23.9 | 18.7 | – | –
COc1ccc([C@@H]2[C@@H](CCC(O)(c3ccccc3)c3ccccc3)C(=O)N2c2ccc(F)cc2)cc1 (relative stereo) | 35 | 16.3 | – | –
COc1ccc([C@@H]2[C@@H](CCC(=O)Nc3ccc(C)cc3)C(=O)N2c2ccc(OC)cc2)cc1 | – | – | 21.7 | 28.1
COc1ccc([C@@H]2[C@@H](CCC(=O)Nc3ccc(C)cc3)C(=O)N2c2ccccc2)cc1 | – | – | 22.1 | –
COc1ccc([C@@H]2[C@@H](CCC(=O)Nc3ccc(C)cc3)C(=O)N2c2ccc(OC)cc2)cc1 (relative stereo) | – | – | 12.4 | 20.9
COc1ccc([C@H]2[C@H](CCC(=O)Nc3ccc(Cl)cc3)C(=O)N2c2ccc(C)cc2)cc1 (relative stereo) | 17.8 | 26.3 | – | –
